22 molecules from ChEMBL document CHEMBL1130077, “Synthesis and antitumor properties of N-[2-(dimethylamino)ethyl]carboxamide derivatives of fused tetracyclic quinolines and quinoxalines: a new class of putative topoisomerase inhibitors” (J Med Chem, 1997) can be followed below.

The nature of experiment [1]: Inhibitory concentration against Murine Lewis lung carcinoma (LLC) cell proliferation. It is filed as functional, cell-based. As to conditions: Mus musculus. In short, it runs like this: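 Lewis lung carcinoma (LLTC) cells plated at 10³ per well and exposed to drug for 4 days. Growth was measured by sulforhodamine assay. IC50 is the concentration giving 50% of control cell number. Independent assays were run in duplicate, with a coefficient of variation of 12%.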

A short description of experiment [2]: Ratio of inhibitory concentration of Human Jurkat leukemia A (JLA) and Human Jurkat leukemia C (JLC). The experiment is classed as functional. In short, it runs like this: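 Human Jurkat leukemia cells (JLC) and their amsacrine-resistant derivative (JLA) were seeded at 3.75 × 10³ cells/well and grown 4 days with drug. Growth was read by sulforhodamine assay. IC50 is the drug level cutting cell number to 50% of control cultures; the ratio is IC50(JLA)/IC50(JLC). Independent assays were run in duplicate; CVs were 9.3% (JLA) and 6.3% (JLC).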

The nature of experiment [3]: Inhibitory concentration to reduce cell number to 50% of Murine P388 leukemia cell culture. It is filed as functional, Mus musculus. In short, it runs like this: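 Murine P388 leukemia cells seeded at 4.5 × 10³ per well and grown 3 days with drug. Growth was read by [³H]TdR uptake. IC50 is the drug concentration that reduces cell number to 50% of control cultures. Independent assays were run in duplicate, with a coefficient of variation of 12%.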

Experiment [4] in a line: Inhibitory concentration against Human Jurkat leukemia (JLC) cell proliferation. The experiment is classed as functional. In short, it runs like this:
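Human Jurkat leukemia (JL_C) cells at 3.75 × 10³ per well, cultured 4 days with drug. Sulforhodamine read-out. IC50 is the concentration reducing cell number to 50% of untreated controls. Duplicate independent assays, coefficient of variation 6.3%.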

Experiment [5] can be described thus: Ratio of inhibitory concentration of Human Jurkat leukemia D (JLD) and Human Jurkat leukemia C (JLC). It is filed as functional. In short, it runs like this: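 Parental Jurkat (JL_C) and its amsacrine-resistant (JL_A) and doxorubicin-resistant (JL_D) derivatives, each seeded at 3.75 × 10³ per well for 4 days of drug exposure. Sulforhodamine assay gave IC50 (50% of control cell number). The ratio is resistant-line IC50 over JL_C IC50. Duplicate assays; coefficients of variation 9.3% (JL_A) and 5.7% (JL_D).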

Each structure is given as a SMILES string.

By IC50 is commonly meant the point on the concentration scale where inhibition reaches its midpoint. As to `CN(C)CCNC(=O)c1cccc2cc3c(nc12)C(=O)c1ccccc1-3`, the IC50 was 150 nM in experiment [1], 85 nM in experiment [3] and 370 nM in experiment [4]. For the same molecule, the IC50 ratio in experiment [2] and in experiment [5] was 0.9 in each case.

With `CC[C@@]1(O)C(=O)OCc2c1cc1n(c2=O)Cc2cc3ccccc3nc2-1` [CAMPTOTHECIN], the IC50 in experiment [1] stood at 33 nM; in experiment [4], 5.6 nM. Moreover, the IC50 ratio in experiment [2] was 2; in experiment [5] it was 1.4.

With `CN(C)CCNC(=O)c1cc(Cl)cc2[nH]c3c4ccccc4nc-3nc12`, the values for the IC50 in experiment [1], in experiment [3] and in experiment [4] were 360 nM, 15000 nM and 300 nM, respectively. Besides, the IC50 ratio in experiment [2] was determined as 1.2; in experiment [5], 1.3.

Consider `CN(C)CCNC(=O)c1cccc2nc3c(nc12)-c1ccccc1C3`, for which the IC50 was 390 nM in experiment [1], 360 nM in experiment [3] and 550 nM in experiment [4]. In addition, the IC50 ratio in experiment [2] and in experiment [5] was 1 each time.

As for `CN(C)CCNC(=O)c1cccc2cc3sc4ccccc4c3nc12`, the results for the IC50 in experiment [1], in experiment [3] and in experiment [4] were 66 nM, 46 nM and 170 nM, respectively. The IC50 ratio was found to be 1.5 in experiment [2] and 1.6 in experiment [5].

In the case of `CN(C)CCNC(=O)c1cc(Cl)cc2[nH]c3nc4ccccc4c-3nc12`, the values for the IC50 in experiment [1], in experiment [3] and in experiment [4] were 700 nM, 1600 nM and 980 nM, respectively. For the same molecule, the values for the IC50 ratio in experiment [2] and in experiment [5] were 0.8 and 0.9, respectively.

Take `CN(C)CCNC(=O)c1cccc2c(C(=O)NCCN(C)C)c3sc4ccccc4c3nc12`: the IC50 in experiment [1] stood at 30 nM; in experiment [3], 25 nM; in experiment [4] it was 34 nM. Moreover, the IC50 ratio came out at 0.5 in experiment [2] and 0.9 in experiment [5].

Take `CN(C)CCNC(=O)c1cccc2nc3sc4ccccc4c3nc12`: the values for the IC50 in experiment [1], in experiment [3] and in experiment [4] were 110 nM, 100 nM and 150 nM, respectively. Besides, the IC50 ratio stood at 1.9 in experiment [2] and 2.7 in experiment [5].

Consider `COc1cc(NS(C)(=O)=O)ccc1Nc1c2ccccc2nc2ccccc12` [AMSACRINE], for which the results for the IC50 in experiment [1], in experiment [3] and in experiment [4] were 12 nM, 20 nM and 37 nM, respectively. Further, the IC50 ratio in experiment [2] came to 85; in experiment [5], 74.

Regarding `CN(C)CCNC(=O)c1cc(Cl)cc2nc3c(nc12)oc1ccccc13`, the IC50 in experiment [1] stood at 1400 nM; in experiment [3] it was 6800 nM; in experiment [4], 1500 nM. Also, the IC50 ratio was 1.2 in experiment [2] and > 1.3 in experiment [5].

As to `CN(C)CCNC(=O)c1cccc2cc3ccccc3nc12`, the IC50 in experiment [3] was found to be 98 nM; in experiment [4], 580 nM.

Take `CN(C)CCNC(=O)c1cccc2cc3c(nc12)-c1ccccc1S3(=O)=O`: the concentration for half-maximal inhibition (IC50) is 430 nM in experiment [1], 1800 nM in experiment [3] and 860 nM in experiment [4]. The values for the IC50 ratio in experiment [2] and in experiment [5] were 3.2 and 4.2, respectively.

In the case of `CN(C)CCNC(=O)c1cccc2cc3c(nc12)-c1ccccc1C3`, the figures for the IC50 in experiment [1], in experiment [3] and in experiment [4] were 190 nM, 88 nM and 320 nM, respectively. In addition, the IC50 ratio in experiment [2] was 1.8; in experiment [5], 1.9.

Regarding `COc1cccc2c1C(=O)c1c(O)c3c(c(O)c1C2=O)C[C@@](O)(C(=O)CO)C[C@@H]3O[C@H]1C[C@H](N)[C@H](O)[C@H](C)O1` [DOXORUBICIN], the IC50 in experiment [1] is 22 nM; in experiment [3], 15 nM; in experiment [4], 9.6 nM. The results for the IC50 ratio in experiment [2] and in experiment [5] were 4.4 and 90, respectively.

`CN(C)CCNC(=O)c1cccc2nc3c(nc12)oc1ccccc13`: the IC50 in experiment [1] was found to be 1700 nM; in experiment [3] it was 2200 nM; in experiment [4], 2600 nM. Moreover, the IC50 ratio in experiment [2] and in experiment [5] was 1 each time.

As to `CN(C)CCNC(=O)c1cccc2cc3oc4ccccc4c3nc12`, the IC50 in experiment [1] worked out at 210 nM; in experiment [3] it was 170 nM; in experiment [4], 430 nM. Besides, the IC50 ratio in experiment [2] and in experiment [5] was 1.2 in each case.

As for `COc1cc([C@@H]2c3cc4c(cc3[C@@H](O[C@@H]3O[C@@H]5CO[C@@H](C)O[C@H]5[C@H](O)[C@H]3O)[C@H]3COC(=O)[C@H]23)OCO4)cc(OC)c1O` [ETOPOSIDE], the IC50 was 180 nM in experiment [1], 25 nM in experiment [3] and 160 nM in experiment [4]. The IC50 ratio in experiment [2] amounted to 13; in experiment [5], 90.

In the case of `CN(C)CCNC(=O)c1cccc2nc3c(nc12)-c1ccccc1C3=O`, the IC50 in experiment [1] was found to be 880 nM; in experiment [3], 700 nM; in experiment [4], 1100 nM. In addition, the IC50 ratio in experiment [2] was 1; in experiment [5], 1.1.

Turning to `CN(C)CCNC(=O)c1cc(Cl)cc2nc3oc4ccccc4c3nc12`, the IC50 in experiment [1] is > 2000 nM; in experiment [3], 5800 nM; in experiment [4], > 2000 nM.

Regarding `CN(C)CCNC(=O)c1cccc2cc3[nH]c4ccccc4c3nc12`, the values for the IC50 in experiment [1], in experiment [3] and in experiment [4] were 290 nM, 370 nM and 450 nM, respectively. For the same molecule, the IC50 ratio in experiment [2] came to 1; in experiment [5] it was 1.1.

Regarding `CN(C)CCNC(=O)c1cccc2cc3c(nc12)-c1ccccc1C3=O`, the results for the IC50 in experiment [1], in experiment [3] and in experiment [4] were 91 nM, 130 nM and 180 nM, respectively. Moreover, the IC50 ratio came to 1.2 in experiment [2] and 0.9 in experiment [5].

As to `CN(C)CCNC(=O)c1cccc2[nH]c3c4ccccc4nc-3nc12`, the results for the IC50 in experiment [1], in experiment [3] and in experiment [4] were 990 nM, 670 nM and 1400 nM, respectively. The values for the IC50 ratio in experiment [2] and in experiment [5] were 0.9 and 1, respectively.
